Only some compounds are listed: those with a hit (about 9.8% of all), similar ones and a draw of the others.
PMI act – phosphomannose isomerase (human) activation. P34949. activation factor at 20 µM. purified human PMI, coupled resazurin fluorescence, 20 min; active compounds read high; 1 = vehicle control, 0 substrate-free wells. 0.005% of 190,000 active. AID 1214;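 active means activation factor of 2 or more at 20 µM, relative to plate controls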
PMI act satM6P – activators of human phosphomannose isomerase at near-saturating mannose 6-phosphate. P34949. coupled PMI enzyme assay, resazurin fluorescence, 20 min; active compounds read high; 1 = untreated enzyme, 0 = substrate-free blank. activation factor at 20 µM. 0.34% of 190,000 active;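 active means activation factor of 2 or more at 20 µM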
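Material: human phosphomannose isomerase with PGI, G6PDH, diaphorase coupling enzymes; amount: PMI at 15 ng/mL final; also added: Mannose-6-phosphate 1.0 mM (near-saturating) plus 0.22 mM NADP+; incubation: enzyme reaction with compound 20 min at room temperature; signal: resorufin fluorescence (Ex 544/Em 590 nm) from resazurin via diaphorase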
Lmaj promast – reduces viability of Leishmania major promastigotes. resazurin fluorescence viability. inhibition, % at 10 µM. 9% of 200,000 active; in the data active means inhibition above about 50%;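 further: promastigotes grown with compound for 44 hours at 28 °C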
Rad51 HR inh – blocks human Rad51 in homologous recombination. 0.085% of 200,000 active. AID 1385. Q06609. hRad51 DNA strand exchange, fluorescence dequenching. inhibition, % at 10 µM;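 active means inhibition above 40% at the single screening dose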
Target sequence (Q06609 whole entry, looked up): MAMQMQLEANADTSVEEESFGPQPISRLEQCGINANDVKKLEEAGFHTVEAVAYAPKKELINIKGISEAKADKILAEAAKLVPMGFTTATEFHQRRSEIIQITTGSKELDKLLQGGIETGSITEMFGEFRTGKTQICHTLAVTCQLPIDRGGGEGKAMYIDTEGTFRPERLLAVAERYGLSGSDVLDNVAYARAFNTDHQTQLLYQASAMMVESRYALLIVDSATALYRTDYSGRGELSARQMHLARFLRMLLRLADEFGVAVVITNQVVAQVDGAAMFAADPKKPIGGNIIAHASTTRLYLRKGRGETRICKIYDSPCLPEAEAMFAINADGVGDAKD
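Material: hRad51 filaments on single-stranded DNA; Reagent: Donor/quencher-labelled 47-bp dsDNA substrate; Compound: 10 µM final, single point; Schedule: 37 °C 15-min filament assembly, 30-min compound preincubation, 15-min exchange; Technique: FRET fluorescence, excitation 485 nm, emission 520 nm; Benchmarks: control wells and blank wells on each plate.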
m-calpain inh – calpain II (pig) inhibition; purified calpain II, fluorogenic peptide substrate, 30 min; inhibition, % at 16 µM; 0.37% of 220,000 active; AID 1236;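 active means inhibition above about 50%, limit read from the data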
WT yeast gro inh – growth inhibition of WT yeast, mitochondrial fusion screen | mitochondrial fusion phenotypic screen, WT strain | inhibition, % at 10 µM | 2.1% of 190,000 active | AID 1362; in the data active means inhibition above about 58%; tested in S. cerevisiae
Numbers stand for hits; . = inactive; / = not tested or not shown.

SMILES | PMI act | PMI act satM6P | Lmaj promast | Rad51 HR inh | m-calpain inh | WT yeast gro inh
Cc1ccc(-n2nc(CN3CCOCC3)c(-c3ccccc3)c2N)cc1Cl | . | . | . | . | . | .
COc1ccc(CCNC(=O)COC(=O)C23CC4CC(CC(Br)(C4)C2)C3)cc1 | . | . | 56 | . | . | .
N#CCOC(=O)/C=C/c1ccc2c(c1)OCO2 | . | . | . | . | . | .
CCn1ncc(/C=N\NC(=O)c2ccc3c(c2)c(C)c(C)n3Cc2ccccc2)c1C | . | . | . | . | . | .
O=[N+]([O-])c1cn(Cc2ccc(Cl)cc2)cn1 | . | . | 63.6 | . | . | .
C/C(=N\NC(=O)Cn1nnc2ccccc21)c1ccco1 | . | . | . | . | . | .
O=C(O)c1ccc(NC(=S)NC2CCCCC2)cc1 | . | . | . | . | . | .
CCS(=O)(=O)Nc1ccc(C2=NN(C(=O)c3ccco3)C(c3ccc(C)cc3)C2)cc1 (centres undefined) | . | . | 73.9 | . | . | .
FC(F)(F)c1cccc(NC(=S)NC2CCCC2)c1 | . | . | 74 | . | . | .
CCc1ccc2nc(NC(=O)Cn3cnc4ccccc4c3=O)sc2c1 | . | . | . | . | 72 | .
O=C(NCc1cccnc1)/C(=C/c1ccc(-c2cccc(Cl)c2)o1)S(=O)(=O)c1ccccc1 | . | . | 100.4 | . | . | .
COc1cc(C(c2c(C)[nH][nH]c2=O)c2c(C)[nH][nH]c2=O)ccc1OCc1ccc([N+](=O)[O-])cc1 | . | . | 98 | . | . | .
CCC(C)NC(=O)CSc1ccc(Cl)cc1 (centres undefined) | . | . | . | . | . | .
COc1ccc(Cl)cc1S(=O)(=O)N1CCN(c2ccc(F)cc2)CC1 | . | . | 77 | . | . | .
COc1ccc(CN2CCn3nc(C(=O)NC4CC4)cc3C2=O)cc1 | . | . | . | . | . | .
CC1CCN(c2ccc(C(=O)O)cc2NS(=O)(=O)c2ccc(Br)cc2)CC1 | . | . | . | / | . | .
CC(=O)/C(=N\Nc1ccccc1)Sc1cccc2cccnc12 | . | . | . | . | . | .
CC(=O)Nc1ccc(/C=N/NC(=S)NC(C)C)cc1 | . | . | . | . | . | .
CC(=O)c1sc(N/N=C\c2cccc(Br)c2)nc1C | . | . | . | . | . | .
O=C(CN1CCN(Cc2ccc3c(c2)OCO3)CC1)Nc1ccc2c(c1)OCCO2 | . | . | 91 | . | . | .
Cc1ccc(-c2nc3ncccc3o2)cc1NC(=O)c1ccco1 | / | / | 99 | . | / | /
CCOC(=O)C1=C(c2ccccc2)N=c2s/c(=C\c3cccc(O)c3)c(=O)n2C1c1cccs1 (centres undefined) | . | . | 89 | / | . | .
COc1ccc(C2c3ccc4ccccc4c3Oc3ncn(Cc4ccco4)c(=N)c32)cc1OC (centres undefined) | . | . | 57.7 | . | . | .
COCCn1c(=NC(=O)CSC(C)=O)sc2cc(OC)ccc21 | . | . | . | . | . | .
Cc1ccc2nc(NC(=O)CCNS(=O)(=O)c3ccc(Br)s3)sc2c1 | . | . | 97.9 | . | . | .
SMILES | PMI act | PMI act satM6P | Lmaj promast | Rad51 HR inh | m-calpain inh | WT yeast gro inh
CC(C)(CO)Nc1nc(Nc2ccccc2)nc(Nc2ccccc2)n1 | . | . | 74 | . | . | .
C/C(=N/NC(=O)CCc1c(C)n[nH]c1C)c1cccc([N+](=O)[O-])c1 | / | / | / | . | . | /
CC1SC(C)C(=O)N(CC(=O)NCc2ccc(F)cc2)C1=O (centres undefined) | . | . | . | . | . | .
Cn1nc(C(=O)Nc2cccc(C(F)(F)F)c2)ccc1=O | . | . | 99 | . | . | .
Cc1ccccc1[C@@H]1C(C#N)=C(N)S[C@H]1C(=O)c1ccccc1 | . | . | . | . | . | .
COc1ccccc1NC(=O)c1ccc(S(=O)(=O)N2CCOCC2)cc1 | . | . | . | . | . | .
Cc1cc(C)c2nc(/N=C(\N)NC(=O)c3ccccc3)nc(C)c2c1 | / | / | / | . | . | /
CCOc1ccc(/C=C/C(=O)Nc2ccc(C(N)=O)cc2)cc1OC | . | . | . | / | . | .
CC(OC(=O)c1ccc([N+](=O)[O-])s1)C(=O)Nc1ncc(Cl)cc1Cl (centres undefined) | . | . | 100.0 | . | . | .
COC(=O)Cn1cc(/C=C(/C#N)C(=O)N2CCOCC2)c2ccccc21 | . | . | . | . | . | .
Clc1ccc(-n2ncc3c(NCCCn4ccnc4)ncnc32)cc1 | . | . | 100 | . | . | .
CCOC(=O)/C=C1/N(C)c2ccccc2C1(C)C | / | / | / | . | . | /
NC(=O)COC(=O)CCSc1ccc(Cl)cc1 | . | . | . | . | . | .
COC(=O)c1cc(=O)n2c(sc3ccccc32)c1C#N | / | / | / | . | . | /
Cc1ccc(NC(=O)CN2C(=O)CNC2=O)cc1 | / | / | / | . | . | /
O=C(Cn1nnc2ccccc2c1=O)Nc1cccc(S(=O)(=O)N2CCOCC2)c1 | . | . | . | . | . | .
O=C(Cc1ccc(Cl)c(Cl)c1)Nc1cccc(S(=O)(=O)N2CCOCC2)c1 | . | . | 55.1 | . | . | .
O=[N+]([O-])c1cccnc1N1CCC(c2cc(-c3cccc(C(F)(F)F)c3)n[nH]2)CC1 | . | . | . | . | . | 77.7
CC(=O)NC(=S)Nc1ccc(S(=O)(=O)N(C)Cc2ccccc2)cc1 | . | . | . | . | . | .
CCn1c(C)c(C)c2cc(C(=O)Nc3cccc(Cl)c3)ccc21 | . | . | 62.2 | . | . | .
O=C(Nc1ccc(Cl)c(Cl)c1)O/N=C/c1ccncc1 | . | . | . | / | . | 74
O=C(c1cc(NC(=O)C23CC4CC(CC(C4)C2)C3)cc(NC(=O)C23CC4CC(CC(C4)C2)C3)c1)N1CCCCC1 | . | . | 91.4 | . | . | .
O=C(Nc1ccncc1)c1ccc(-c2ccccc2)cc1 | . | . | . | . | . | .
Cc1cccn2cc(CSc3nnc(Nc4ccc(C(C)C)cc4)s3)nc12 | . | . | . | . | . | 68
Cc1ccc(NC(=O)C2C(c3ccccc3)C2(Cl)Cl)c(C)c1 (centres undefined) | . | . | . | . | . | 86.0
CCOC(=O)c1sc(NC(C)=O)cc1C | . | . | . | . | . | .
Cn1cc(CN2CCCC(CO)(Cc3cccc(Cl)c3)C2)cn1 (centres undefined) | . | . | 81 | . | . | .
